Measurements collected from several papers.
Each line is one published result; the experiments were not run side by side.
Organism: Pseudomonas aeruginosa
Read-out: microbial growth

C[C@@H](O)[C@H]1C(=O)N2C(C(=O)O)=C(SCCN=CN)C[C@H]12
MIC (broth dilution; ATCC27853): 4 µg/mL

COc1ccc2ccc(O)c(/C=N/[C@H]3CCCC[C@H]3/N=C/c3ccc(-c4ccccc4)cc3O)c2c1
MIC (broth dilution): > 40 µM

CCCCCCCCN=c1ccn(CCCCCCCCCCn2ccc(=NCCCCCCCC)cc2)cc1
MIC (PAO1): 2 µM

CN(C)[C@@H]1C(O)=C(C(N)=O)C(=O)[C@@]2(O)C(O)=C3C(=O)c4c(O)cccc4[C@@](C)(O)[C@H]3C[C@@H]12
MIC (broth dilution; ATCC27853): 16 µg/mL

CCCCCCC#Cc1cncc(-c2nnc(SCc3cc([N+](=O)[O-])cc([N+](=O)[O-])c3)n2CCOC2OC(CN)C(O)C2O)c1 (stereo not shown)
MIC (broth dilution; DSM1128): > 64 µg/mL

Cc1ccc2[nH]nc(-c3nnc(Nc4ccc(C(F)(F)F)cc4)s3)c2c1
MIC (ATCC27853): 126 µg/mL

[H]/N=C(/N)N[C@H]1[C@H](O)[C@@H](O)[C@H](O[C@@H]2O[C@@H](C)[C@](O)(C=O)[C@H]2O[C@@H]2O[C@@H](CO)[C@H](O)[C@@H](O)[C@@H]2NC)[C@@H](N/C(N)=N\[H])[C@@H]1O
MIC (broth dilution; ATCC27 ATCC27853): 20 µg/mL

Cc1ccc2[nH]nc(-c3nnc(Nc4ccc(Cl)c(Cl)c4)s3)c2c1
MIC (ATCC27853): 121 µg/mL

CNC(C)C1CCC(N)C(OC2C(N)CC(N)C(OC3OCC(C)(O)C(NC)C3O)C2O)O1 (stereo not shown)
MIC (broth dilution): 2 µg/mL

C[C@@H](O)[C@H]1C(=O)N2C(C(=O)O)=C(S[C@@H]3CN[C@H](C(=O)N(C)C)C3)[C@H](C)[C@H]12
MIC (broth dilution; ATCC27853): 0.25 µg/mL

Cc1ccc2[nH]nc(-c3nnc(Nc4ccc(F)cc4)s3)c2c1
MIC (ATCC27853): 63.9 µg/mL

C[C@H]1COc2c(N3CCN(C)CC3)c(F)cc3c(=O)c(C(=O)O)cn1c23
MIC (ATCC27853; drug-resistant strain): 1 µg/mL

CCCCCCC#Cc1cncc(-c2nnc(SCc3ccc([N+](=O)[O-])o3)n2CCCN)c1
MIC (broth dilution; DSM1128): > 64 µg/mL

COc1ccc2ccc(O)c(/C=N/[C@H]3CCCC[C@H]3/N=C/c3ccc(OCCN4CCCCC4)cc3O)c2c1
MIC (broth dilution; clinical isolate): > 40 µM

Cc1ccc2[nH]nc(-c3nnc(Nc4ccc(C)c(C)c4)s3)c2c1
MIC (ATCC27853): 108 µg/mL

CO/N=C(\C(=O)N[C@@H]1C(=O)N2C(C(=O)O)=CCS[C@H]12)c1csc(N)n1
MIC (broth dilution; ATCC27853): 16 µg/mL

Cc1ccc2[nH]nc(-c3nnc(Nc4ccc([N+](=O)[O-])cc4)s3)c2c1
MIC (ATCC27853): 105 µg/mL

COc1ccc2ccc(O)c(/C=N/[C@H]3CCCC[C@H]3/N=C/c3c(O)cccc3F)c2c1
MIC (broth dilution): > 40 µM

CCCCCCC#Cc1cncc(-c2nnc(SCc3cc([N+](=O)[O-])cc([N+](=O)[O-])c3)n2C2CCNCC2)c1
MIC (broth dilution; DSM1128): > 64 µg/mL

Cc1ccc2[nH]nc(-c3nnc(Nc4cc(Cl)cc(Br)c4)s3)c2c1
MIC (ATCC27853): 224 µg/mL

CCCCCCC#Cc1cncc(-c2nnc(SCc3ccc([N+](=O)[O-])cc3)n2CCCN)c1
MIC (broth dilution; DSM1128): > 64 µg/mL

CC[C@H]1OC(=O)[C@H](C)[C@@H](O[C@H]2C[C@@](C)(OC)[C@@H](O)[C@H](C)O2)[C@H](C)[C@@H](O[C@@H]2O[C@H](C)C[C@H](N(C)C)[C@H]2O)[C@](C)(O)C[C@@H](C)CN(C)[C@H](C)[C@@H](O)[C@]1(C)O
MIC (ATCC27853): < 98 µg/mL
